The source made the active and inactive calls. The calls are words filed in the database; no cut-off is given here.
How the values were obtained:
Cannabinoid receptor 2 [1] = molecular target: T1, Cannabinoid receptor 2 (Homo sapiens, UniProt P34972); experiment: Displacement of [3H]CP55940 from human CB2 receptor expressed in HEK293 cell membranes by scintillation counting method
How it was run: (§1)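 Competition binding against [3H]CP-55,940 using rat brain membranes (CB1) or membranes of HEK293 cells expressing mouse or human CB2. IC50 from nonlinear regression, converted to Ki. Each experiment run in triplicate; Ki is the mean of three independent experiments.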

Cannabinoid receptor 1 [2] = molecular target: T2, Cannabinoid receptor 1 (Rattus norvegicus, UniProt P20272); experiment: Displacement of [3H]CP55940 from CB1 receptor in rat brain membranes by scintillation counting method; type: cell membranes; how it was run: as §1
Cannabinoid receptor 2 [3] = molecular target: T3, Cannabinoid receptor 2 (Mus musculus, UniProt P47936); experiment: Displacement of [3H]CP55940 from mouse CB2 receptor expressed in HEK293 cell membranes by scintillation counting method; how it was run: as §1
Rattus norvegicus [4] = experiment: Hypothermic activity in sc dosed Sprague-Dawley rat assessed as decrease in rectal body temperature measured over 6 hrs; type: functional
How it was run: (§2)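 Female Sprague-Dawley rats, 250–350 g, n = 6/group, retested with ≥5 days between sessions. Dosed sc (1.0 mL/kg) in 20% ethanol/20% alkamuls/60% saline diluted with saline. Rectal thermistor at 6 cm depth. Two baselines 15 min apart, then readings every 30 min for 3 h and hourly to 6 h. Change taken from mean baseline.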

Squirrel monkey [5] = experiment: Effect on response rate in squirrel monkey at 0.003 mg/kg, im; type: functional, organism-based; conditions: Saimiri sciureus
How it was run: (§3)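 Squirrel monkeys trained on two levers to discriminate 0.01 mg/kg im CB1 agonist from vehicle. After im test dosing, sequential sessions began at 15, 30, 60, 120, 240, 480 and 960 min, with some groups also tested at 36 and 48 h. Measured percent responding on the agonist lever (≥90% counted as full substitution) and overall response rate.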

Squirrel monkey [6] = experiment: Induction of CB1-related discriminative stimulus effect in squirrel monkey at 0.003 mg/kg, im measured within 15 mins; type: functional, organism-based; conditions: Saimiri sciureus; how it was run: as §3
Cannabinoid receptor 1 [7] = molecular target: T2, Cannabinoid receptor 1; experiment: Binding affinity to rat CB1 receptor
How it was run: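 Competition displacement of [3H]CP-55,940 from rat brain membranes (CB1 source). IC50 from nonlinear regression of competition curves, converted to Ki. Each experiment run in triplicate; Ki is the mean of three independent experiments.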

Squirrel monkey [8] = experiment: Induction of CB1-related discriminative stimulus effect in squirrel monkey assessed as time required for 50% loss of full effect at 0.003 mg/kg, im; type: functional, organism-based; conditions: Saimiri sciureus; how it was run: as §3
Squirrel monkey [9] = experiment: Induction of CB1-related discriminative stimulus effect in squirrel monkey at 0.003 mg/kg, im measured at 36 hrs; type: functional, organism-based; conditions: Saimiri sciureus; how it was run: as §3
Rattus norvegicus [10] = experiment: Hypothermic activity in Sprague-Dawley rat assessed as time required for decrease in rectal body temperature at 0.01 to 1 mg/kg, sc; type: functional; how it was run: as §2
Squirrel monkey [11] = experiment: Induction of CB1-related discriminative stimulus effect in squirrel monkey at 0.003 mg/kg, im measured after 24 hrs; type: functional, organism-based; conditions: Saimiri sciureus
Cannabinoid receptor 2 [12] = molecular target: T3, Cannabinoid receptor 2; experiment: Binding affinity to mouse CB2 receptor; how it was run: as §1
[13] = molecular target: Cannabinoid receptor 1 (Rattus norvegicus) (UniProt P20272); experiment: Agonist activity at rat CB1 receptor expressed in HEK293 cells assessed as decrease in forskolin-stimulated cAMP levels at 500 nM after 30 mins relative to CP-55940; type: functional, cell-based
Cannabinoid receptor 1 [14] = molecular target: T2, Cannabinoid receptor 1; experiment: Agonist activity at rat CB1 receptor expressed in HEK293 cells assessed as decrease in forskolin-stimulated cAMP levels after 30 mins; type: functional, cell-based
How it was run: (§4)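 Stably transfected HEK293 cells harvested with Versene, washed in HBSS, resuspended in stimulation buffer. Cells exposed to graded compound concentrations in buffer containing forskolin (2 μM final), 30 min at room temperature. cAMP read by TR-FRET (Eu-cAMP tracer plus ULight anti-cAMP antibody, 60 min room temperature). EC50 from nonlinear regression.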

[15] = Half life in rat plasma assessed as esterase-mediated compound hydrolysis at 200 uM by HPLC method; type: ADME, cell-free
How it was run: (§5)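 Compound diluted to 200 μM in mouse or rat plasma and shaken at 37 °C, 100 rpm. Samples taken at timed points, diluted 1:4 in acetonitrile and centrifuged. Supernatant analysed by reversed-phase C18 HPLC, acetonitrile/acidified water gradient, UV detection. 4-Nitrophenyl butyrate run as control in each experiment. Half-life from exponential decay fit.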

[16] = Half life in mouse plasma assessed as esterase-mediated compound hydrolysis at 200 uM by HPLC method; type: ADME, cell-free; how it was run: as §5
Cannabinoid receptor 2 [17] = molecular target: T1, Cannabinoid receptor 2; experiment: Agonist activity at human CB2 receptor expressed in HEK293 cells assessed as decrease in forskolin-stimulated cAMP levels after 30 mins; type: functional, cell-based; how it was run: as §4
Cannabinoid receptor 2 [18] = molecular target: T1, Cannabinoid receptor 2; experiment: Agonist activity at human CB2 receptor expressed in HEK293 cells assessed as decrease in forskolin-stimulated cAMP levels at 500 nM after 30 mins relative to CP-55940; type: functional, cell-based
Rattus norvegicus [19] = experiment: Hypothermic activity in Sprague-Dawley rat assessed as decrease in rectal body temperature at 0.1 mg/kg, sc measured over 6 hrs; type: functional; how it was run: as §2
Rattus norvegicus [20] = experiment: Hypothermic activity in Sprague-Dawley rat assessed as time required for decrease in rectal body temperature at 0.03 to 3 mg/kg, sc; type: functional; how it was run: as §2
Rattus norvegicus [21] = experiment: Hypothermic activity in Sprague-Dawley rat assessed as decrease in rectal body temperature at 0.1 mg/kg, sc after 6 hrs; type: functional, organism-based; how it was run: as §2
Rattus norvegicus [22] = experiment: Hypothermic activity in Sprague-Dawley rat assessed as decrease in rectal body temperature at 3 mg/kg, sc measured over 6 hrs; type: functional; how it was run: as §2
Mus musculus [23] = experiment: Analgesic activity in CD1 mouse assessed as increase in tail flick latency at 1 mg/kg, ip measured at 360 mins relative to control; type: functional
How it was run: (§6)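 Male CD-1 mice, 30–35 g, n = 6, each used once, habituated over three mock sessions at 38 °C. Tail-flick latency in a 52 °C water bath at baseline, then 20, 60, 180 and 360 min after ip dosing (10 mL/kg). Vehicle 2% DMSO/4% Tween-80/4% propylene glycol with saline, freshly prepared. Scored as %MPE.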

Squirrel monkey [24] = experiment: Induction of CB1-related discriminative stimulus effect in squirrel monkey assessed as time required for 50% loss of full effect at 0.001 mg/kg, im; type: functional, organism-based; conditions: Saimiri sciureus; how it was run: as §3
Rattus norvegicus [25] = experiment: Hypothermic activity in Sprague-Dawley rat assessed as decrease in rectal body temperature at 1 mg/kg, sc measured over 6 hrs; type: functional; how it was run: as §2
Squirrel monkey [26] = experiment: Effect on response rate in squirrel monkey at 0.001 mg/kg, im; type: functional, organism-based; conditions: Saimiri sciureus; how it was run: as §3
Squirrel monkey [27] = experiment: Induction of CB1-related discriminative stimulus effect in squirrel monkey at 0.001 mg/kg, im after 4 to 16 hrs; type: functional, organism-based; conditions: Saimiri sciureus; how it was run: as §3
Mus musculus [28] = experiment: Analgesic activity in CD1 mouse assessed as increase in tail flick latency at 1 mg/kg, ip measured at 180 mins relative to control; type: functional; how it was run: as §6
Mus musculus [29] = experiment: Analgesic activity in CD1 mouse assessed as increase in tail flick latency at 1 mg/kg, ip measured at 60 mins relative to control; type: functional; how it was run: as §6
Mus musculus [30] = experiment: Analgesic activity in CD1 mouse assessed as increase in tail flick latency at 1 mg/kg, ip measured at 20 mins relative to control; type: functional; how it was run: as §6
Squirrel monkey [31] = experiment: Induction of CB1-related discriminative stimulus effect in squirrel monkey at 0.001 mg/kg, im after 1 hr; type: functional, organism-based; conditions: Saimiri sciureus; how it was run: as §3

T1 sequence (P34972 whole entry): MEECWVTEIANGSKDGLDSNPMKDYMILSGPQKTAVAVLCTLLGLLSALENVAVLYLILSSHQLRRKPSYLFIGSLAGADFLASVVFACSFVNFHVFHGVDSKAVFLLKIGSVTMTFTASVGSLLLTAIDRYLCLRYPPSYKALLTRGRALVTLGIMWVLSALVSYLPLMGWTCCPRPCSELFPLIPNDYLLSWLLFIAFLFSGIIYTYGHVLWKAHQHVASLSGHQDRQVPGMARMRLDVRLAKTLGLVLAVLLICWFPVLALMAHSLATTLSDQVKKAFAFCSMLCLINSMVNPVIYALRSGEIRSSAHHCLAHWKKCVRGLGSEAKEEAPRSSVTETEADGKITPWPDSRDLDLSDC
T3 sequence (P47936 whole entry): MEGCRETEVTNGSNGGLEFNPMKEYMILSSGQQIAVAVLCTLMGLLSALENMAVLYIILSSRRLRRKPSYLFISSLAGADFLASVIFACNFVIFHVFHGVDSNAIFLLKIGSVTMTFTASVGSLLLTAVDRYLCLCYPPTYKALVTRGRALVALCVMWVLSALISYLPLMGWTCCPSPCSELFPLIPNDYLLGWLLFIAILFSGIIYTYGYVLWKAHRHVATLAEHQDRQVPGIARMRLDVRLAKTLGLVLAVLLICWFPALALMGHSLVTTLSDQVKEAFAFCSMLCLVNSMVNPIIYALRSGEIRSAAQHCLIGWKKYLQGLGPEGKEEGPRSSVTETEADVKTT
T2 sequence (P20272 whole entry): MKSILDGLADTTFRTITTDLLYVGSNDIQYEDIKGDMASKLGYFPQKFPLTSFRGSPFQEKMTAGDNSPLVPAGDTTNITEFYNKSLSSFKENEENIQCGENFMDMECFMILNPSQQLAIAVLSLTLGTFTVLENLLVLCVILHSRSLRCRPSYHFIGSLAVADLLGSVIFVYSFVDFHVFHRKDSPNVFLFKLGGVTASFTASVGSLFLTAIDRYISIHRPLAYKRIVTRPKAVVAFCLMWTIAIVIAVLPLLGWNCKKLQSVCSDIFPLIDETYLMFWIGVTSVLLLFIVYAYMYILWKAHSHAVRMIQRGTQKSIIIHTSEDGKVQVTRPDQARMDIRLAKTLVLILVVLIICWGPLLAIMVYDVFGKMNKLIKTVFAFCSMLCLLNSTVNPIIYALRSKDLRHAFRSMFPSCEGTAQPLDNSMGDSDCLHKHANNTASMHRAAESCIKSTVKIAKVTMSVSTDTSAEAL
Chain of Cannabinoid receptor 1 (Rattus norvegicus) (P20272 whole entry): as above

CCCCOC(=O)Cc1cc(O)c2c(c1)OC(C)(C)[C@@H]1CC[C@@H](O)C[C@@H]21
Ki (Cannabinoid receptor 2 [1]): 432 nM
Ki (Cannabinoid receptor 1 [2]): 238 nM
Ki (Cannabinoid receptor 2 [3]): 317 nM

CCCCCCC(C)(C)c1cc(O)c2c(c1)OC(C)(C)[C@@H]1CC=C(CO)C[C@@H]21
ED50 (Rattus norvegicus [4]): 0.04 mg/kg
Activity (Squirrel monkey [5]): inactive
Activity (Squirrel monkey [6]): Active
Ki (Cannabinoid receptor 1 [7]): 0.7 nM
T1/2 (Squirrel monkey [8]): 66 min
Activity (Squirrel monkey [9]): inactive
Time (Rattus norvegicus [10]): 1 to 3 h
Activity (Squirrel monkey [11]): Active
Ki (Cannabinoid receptor 2 [12]): 0.2 nM

CCCCOC(=O)C(C)(C)c1cc(O)c2c(c1)OC(C)(C)[C@@H]1CC=C(CO)C[C@@H]21
Activity (Rattus norvegicus [4]): Dose-dependent effect
ED50 (Rattus norvegicus [4]): 0.04 mg/kg
Emax [13]: 89%
EC50 (Cannabinoid receptor 1 [14]): 4.6 nM
t1/2 [15]: 39.1 min
t1/2 [16]: 5 min
EC50 (Cannabinoid receptor 2 [17]): 5.7 nM
Emax (Cannabinoid receptor 2 [18]): 83%
T (Rattus norvegicus [19]): >4 °C
Time (Rattus norvegicus [20]): 1 to 3 h
Activity (Rattus norvegicus [21]): inactive
T (Rattus norvegicus [22]): 4.7 - 7.2 °C

CCCCOC(=O)C(C)(C)c1cc(O)c2c(c1)OC(C)(C)[C@@H]1CC[C@@H](CO)C[C@@H]21
Ki (Cannabinoid receptor 2 [1]): 3.1 nM
MPE (Mus musculus [23]): 58%
Activity (Rattus norvegicus [4]): Dose-dependent effect
ED50 (Rattus norvegicus [4]): 0.04 mg/kg
Emax [13]: 87%
EC50 (Cannabinoid receptor 1 [14]): 2.5 nM
Ki (Cannabinoid receptor 1 [2]): 2.4 nM
T1/2 (Squirrel monkey [24]): 48 min
T (Rattus norvegicus [25]): 4.7 - 7.2 °C
t1/2 [15]: 39.2 min
Activity (Squirrel monkey [26]): inactive
Ki (Cannabinoid receptor 2 [3]): 0.1 nM
t1/2 [16]: 3.1 min
EC50 (Cannabinoid receptor 2 [17]): 0.3 nM
Time (Rattus norvegicus [10]): 1 to 3 h
Emax (Cannabinoid receptor 2 [18]): 82%
Activity (Squirrel monkey [27]): inactive
T (Rattus norvegicus [19]): >4 °C
MPE (Mus musculus [28]): 97%
Activity (Rattus norvegicus [21]): inactive
MPE (Mus musculus [29]): 96%
MPE (Mus musculus [30]): 94%
Activity (Squirrel monkey [31]): Active

CCCCOC(=O)C(C)(C)c1cc(O)c2c(c1)OC(C)(C)[C@@H]1CC[C@H](O)C[C@@H]21
t1/2 [15]: 5.6 min
t1/2 [16]: 2.8 min

CC(C)(C(=O)O)c1cc(O)c2c(c1)OC(C)(C)[C@@H]1CC=C(CO)C[C@@H]21
Ki (Cannabinoid receptor 1 [2]): > 10000 nM
Ki (Cannabinoid receptor 2 [3]): > 10000 nM

CC1(C)Oc2cc(CC(=O)O)cc(O)c2[C@@H]2C[C@H](O)CC[C@H]21
Ki (Cannabinoid receptor 1 [2]): > 10000 nM
Ki (Cannabinoid receptor 2 [3]): > 10000 nM
